Test [1] can be described thus: Inhibition of TGF-beta expressed in human A549 cells assessed as luciferase activity after 4 hrs by Smad2/3 reporter assay. Type of test: cell-based. In outline:
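A549 human lung epithelial cells stably carrying a luciferase reporter driven by four tandem Smad2/3 binding sequences (p(SBE)4-Luc); cells given test compound together with TGF-β1 (2 ng/ml), cultured 4 h, then luciferase activity read by chemiluminescence (Steady Glo); IC50 values reported.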

Test [2] has as its target Proto-oncogene tyrosine-protein kinase Src (Homo sapiens, UniProt P12931). Nature of the test: Inhibition of c-Src.
Another test deals with T1, TGF-beta receptor type-1 (Homo sapiens, UniProt P36897).
T1 sequence (P36897 whole entry): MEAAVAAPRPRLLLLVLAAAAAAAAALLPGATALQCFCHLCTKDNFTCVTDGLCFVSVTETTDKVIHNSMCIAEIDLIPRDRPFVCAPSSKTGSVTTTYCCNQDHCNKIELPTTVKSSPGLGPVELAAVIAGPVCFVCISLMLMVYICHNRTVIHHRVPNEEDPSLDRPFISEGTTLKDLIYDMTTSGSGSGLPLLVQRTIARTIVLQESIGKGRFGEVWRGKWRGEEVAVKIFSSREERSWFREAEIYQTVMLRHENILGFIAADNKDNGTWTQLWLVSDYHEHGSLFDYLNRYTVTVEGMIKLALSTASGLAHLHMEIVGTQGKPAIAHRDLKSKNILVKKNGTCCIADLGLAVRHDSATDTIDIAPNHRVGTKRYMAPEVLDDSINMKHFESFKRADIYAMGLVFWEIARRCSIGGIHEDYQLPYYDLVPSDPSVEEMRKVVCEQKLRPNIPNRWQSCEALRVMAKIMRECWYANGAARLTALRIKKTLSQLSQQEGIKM
Put plainly: Inhibition of ALK5 by filter binding assay.

Test [3] in a line: Inhibition of TGF-beta mediated Smad2 phosphorylation in human A549 cells after 30 mins by Western blot. Type of test: cell-based. Particulars: A549, 0.5 h. For orientation: A western blot detects proteins with antibodies after separation by electrophoresis.

Proto-oncogene tyrosine-protein kinase Src, sequence (P12931 2-536 limits assumed): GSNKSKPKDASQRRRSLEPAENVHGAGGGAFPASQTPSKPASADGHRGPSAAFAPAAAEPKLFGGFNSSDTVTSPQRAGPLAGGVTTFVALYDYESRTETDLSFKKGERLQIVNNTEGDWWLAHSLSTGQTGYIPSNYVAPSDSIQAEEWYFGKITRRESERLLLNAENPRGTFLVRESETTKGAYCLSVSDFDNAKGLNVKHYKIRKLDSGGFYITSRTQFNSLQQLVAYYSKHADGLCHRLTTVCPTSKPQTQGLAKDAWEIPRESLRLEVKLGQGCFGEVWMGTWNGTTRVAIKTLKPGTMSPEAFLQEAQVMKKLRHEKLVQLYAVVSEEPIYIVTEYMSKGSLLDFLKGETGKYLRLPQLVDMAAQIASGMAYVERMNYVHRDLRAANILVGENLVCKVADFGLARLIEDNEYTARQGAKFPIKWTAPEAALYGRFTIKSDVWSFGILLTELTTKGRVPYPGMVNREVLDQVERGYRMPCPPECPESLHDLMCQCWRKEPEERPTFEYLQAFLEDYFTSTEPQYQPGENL

For orientation: IC50 means the midpoint of a concentration-inhibition curve. For `COc1ccc(Oc2ccnc3cc(OC)c(OC)cc23)c(C(C)=O)c1`, in test [1], the IC50 came out at 590 nM.
On the same count and under the same terms, for `CCC(=O)c1ccc(OC)cc1Oc1ccnc2cc(OC)c(OC)cc12` the value was 1800 nM.
Still for that read-out and setting: then `COc1ccc(Oc2ccnc3cc(OC)c(OC)cc23)c(C(=O)c2ccccc2)c1`, with over 10000 nM.
Consider `COc1cc2nccc(Oc3ccc(C)cc3C(C)=O)c2cc1OC`, for which the IC50 stood at 2300 nM in test [1], 8400 nM in test [2] and 4400 nM at TGF-beta receptor type-1.
In the case of `CCOc1ccc(Oc2ccnc3cc(OC)c(OC)cc23)c(C(C)=O)c1`, the IC50 in test [1] is 5600 nM.
The same measure, in the same setting: for `COc1cc2nccc(Oc3ccc(C)cc3C(=O)c3ccc(C(C)(C)C)cc3)c2cc1OC` the value was 8500 nM; for `COc1cc2nccc(Oc3ccc(Cl)cc3C(=O)c3ccccc3)c2cc1OC`, 2700 nM; for `COc1cc(Oc2ccnc3cc(OC)c(OC)cc23)c(C(C)=O)cc1OC`, over 10000 nM.
Regarding `COc1cc2nccc(Oc3ccc(C)cc3C(=O)c3ccno3)c2cc1OC`, the IC50 in test [1] stood at 2500 nM.
On the same count and under the same terms, for `COc1cc2nccc(Oc3cc(C)ccc3C(C)=O)c2cc1OC` the value was 5500 nM; for `COc1ccc(C(C)=O)c(Oc2ccnc3cc(OC)c(OC)cc23)c1`, 8800 nM; for `COc1cc2nccc(Oc3ccccc3C(C)=O)c2cc1OC`, over 10000 nM.
As for `CCc1ccc(Oc2ccnc3cc(OC)c(OC)cc23)c(C(C)=O)c1`, the IC50 in test [1] came to 830 nM.
With `COc1cc2nccc(Oc3cc(C)c(Cl)cc3C(C)=O)c2cc1OC`, in test [1], the 50% inhibitory concentration (IC50) stood at 420 nM.
Take `COc1cc2nccc(Oc3ccc(C)cc3C(=O)c3ccccc3)c2cc1OC`: the IC50 came to 640 nM in test [1], 500 nM in test [3], 1700 nM in test [2] and 2700 nM on TGF-beta receptor type-1.
As for `CCC(=O)c1cc(OC)ccc1Oc1ccnc2cc(OC)c(OC)cc12`, the IC50 in test [1] stood at 1100 nM.
Same read-out and setting: then `COc1cc2nccc(Oc3ccc(C)cc3C=O)c2cc1OC`, with over 10000 nM; and `CCCCc1ccc(Oc2ccnc3cc(OC)c(OC)cc23)c(C(C)=O)c1`, with 2200 nM; and `CCCc1ccc(Oc2ccnc3cc(OC)c(OC)cc23)c(C(C)=O)c1`, with 540 nM.
Same read-out and setting: for `COc1cc2nccc(Oc3ccc(C)cc3C(=O)c3ccco3)c2cc1OC` the value was 2700 nM.
With `COc1cc2nccc(Oc3ccccc3C(=O)c3ccccc3)c2cc1OC`, the values for the IC50 (in test [1]; in test [2]; on TGF-beta receptor type-1) were 4700 nM, 4500 nM and 16000 nM, respectively.
Regarding `COc1cc2nccc(Oc3ccc(F)cc3C(C)=O)c2cc1OC`, the IC50 in test [1] was 3800 nM.
On the same count and under the same terms, for `COc1cc2nccc(Oc3ccc(Br)cc3C(=O)c3ccccc3)c2cc1OC` the value was 3200 nM; for `CCC(=O)c1cc(C)ccc1Oc1ccnc2cc(OC)c(OC)cc12`, 620 nM; for `COc1cc2nccc(Oc3ccc(C)cc3C(=O)N3CCCCC3)c2cc1OC`, over 10000 nM.
On the same count and under the same terms, for `COc1cc2nccc(Oc3cc(C)c(C)cc3C(=O)c3ccccc3)c2cc1OC` the value was 1400 nM.
As to `COc1cc2nccc(Oc3cc(C)c(C)cc3C(C)=O)c2cc1OC`, the IC50 amounted to 370 nM in test [1], 500 nM in test [3], 13000 nM in test [2] and 630 nM at TGF-beta receptor type-1.
With `COc1cc2nccc(Oc3ccc(C)cc3C(=O)C3CCCC3)c2cc1OC`, the concentration for half-maximal inhibition (IC50) in test [1] came out at 2200 nM.
On the same count and under the same terms, for `COc1ccc(C(=O)c2ccccc2)c(Oc2ccnc3cc(OC)c(OC)cc23)c1` the value was 4900 nM.
On the same count and under the same terms, for `COc1cc2nccc(Oc3cc(C)c(Cl)cc3C(=O)c3ccccc3)c2cc1OC` the value was 2100 nM; for `CCCOc1ccc(Oc2ccnc3cc(OC)c(OC)cc23)c(C(C)=O)c1`, over 10000 nM.

Source of the values: ChEMBL document CHEMBL1150385, “Synthesis and evaluation of [2-(4-quinolyloxy)phenyl]methanone derivatives: novel selective inhibitors of transforming growth factor-beta kinase” (J Med Chem, 2008).
